Assay [1] addresses T1, Amylin 3 receptor (AMY3R; CHO K1 CALCR RAMP3) (Homo sapiens, UniProt O60896+P30988).
T1 sequence (P30988 25-474): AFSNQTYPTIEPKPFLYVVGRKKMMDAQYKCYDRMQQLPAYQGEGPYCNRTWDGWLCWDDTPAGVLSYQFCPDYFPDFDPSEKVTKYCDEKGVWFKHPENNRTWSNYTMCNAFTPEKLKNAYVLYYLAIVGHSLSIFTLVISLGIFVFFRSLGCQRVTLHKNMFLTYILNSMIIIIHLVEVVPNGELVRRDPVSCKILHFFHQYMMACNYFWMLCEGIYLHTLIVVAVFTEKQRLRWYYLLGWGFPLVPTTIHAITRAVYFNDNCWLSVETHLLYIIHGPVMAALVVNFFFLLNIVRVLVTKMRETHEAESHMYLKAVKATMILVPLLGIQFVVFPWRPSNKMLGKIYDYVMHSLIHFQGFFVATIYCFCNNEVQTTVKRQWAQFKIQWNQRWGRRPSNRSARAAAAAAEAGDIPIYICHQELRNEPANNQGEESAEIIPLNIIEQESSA
T1 sequence (O60896 24-148 partner): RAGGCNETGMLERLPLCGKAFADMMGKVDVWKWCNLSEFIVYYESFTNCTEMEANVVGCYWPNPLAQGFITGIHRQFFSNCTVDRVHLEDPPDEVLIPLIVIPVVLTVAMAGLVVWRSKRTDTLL
Description: PathHunter β-arrestin recruitment reporter assay, amylin receptor. Format: cell-based. The following applies: 10% FBS (Table S1). A general note: Arrestin recruitment assays detect the binding of arrestin to an activated receptor.

The next assay has as its system AMY3R cell line. The assay is classed as binding, human. The following applies: competition with […] 125I-sCT, AMY3R cells, triplicates.
Assay [2] concerns obese male Sprague Dawley rats (HFD). Kind of assay: Acute food intake and body weight after single s.c. injection. Conditions: HFD SD rats; for body weight change after single injection: single s.c. 3 nmol/kg, 96-hour profile, n = 4. Format: in vivo, rat. The method in brief: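 Male Sprague Dawley rats on 60 kcal% fat diet from 5–6 weeks of age were used when obese (>500 g). They were allocated by body weight and given a single s.c. injection at time 0. Food intake and body weight were recorded daily for 96–144 h. tAUC (0–96 h) was calculated. n = 4–10 per group. One-way ANOVA with Tukey versus vehicle; mean ± SEM.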

For assay [3] the test system is unchanged. Description: Acute gastric emptying rate. Format: in vivo, rat. The following applies: plasma acetaminophen, n = 8. The method in brief: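 Obese HFD-fed male Sprague Dawley rats were fasted overnight, then given s.c. test compound plus oral glucose bolus and acetaminophen at time 0. Tail-vein EDTA blood was taken at 0, 30, 60, 120 and 240 min. Plasma acetaminophen by ELISA served as gastric emptying estimate, expressed as % of vehicle. n = 8. One-way ANOVA/Tukey at 60 and 240 min; Kruskal–Wallis/Dunn at 30 and 120 min.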

The test system of assay [4] is Zucker diabetic fatty (fa/fa; ZDF) rats. Kind of assay: 8-week intervention study in ZDF rats. The assay is classed as in vivo, rat. Conditions: for HbA1c levels compared to vehicle / OGTT blood glucose iAUC compared to vehicle: KBP-066 […] q.d.; for HbA1c levels compared to vehicle: KBP-066A 1.5 and 3 nmol/kg q.3.d.; for vehicle-corrected reduction in HbA1c at the end of the study: dose not given; for OGTT blood glucose iAUC compared to vehicle: OGTT 1 g/kg after seven weeks, KBP-066A 0.75 and 3 nmol/kg q.3.d.; for tAUC, BW / tAUC, FI / Epididymal AT / Inguinal AT / Perirenal AT: n = 10, mean ± SEM; for Epididymal AT / Inguinal AT / Perirenal AT: study end.

The next assay has as its system HFD Sprague Dawley rats. Kind of assay: Chronic 4-week study in high-fat diet-fed Sprague Dawley rats. Format: in vivo, rat. The following applies: for tAUC, BW / tAUC, FI / Epididymal AT / Inguinal AT / Perirenal AT: 4 weeks, n = 6, mean ± SEM; for Epididymal AT / Inguinal AT / Perirenal AT: study end. In short, it runs like this: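 Male Sprague Dawley rats fed 60 kcal% fat diet from 5–6 weeks old for 20 weeks were randomized by body weight (n = 6). Dosing was s.c. saline or test compound q.3.d. for 4 weeks. Body weight and food intake were taken daily, and tAUC calculated. Terminal OGTT (2 g/kg, 4 mL/kg p.o.) was run after 14-h fast, 24 h post-dose, with glucose iAUC. Epididymal, perirenal and inguinal fat were weighed.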

The mark [5] stands for this setting: single s.c. 36 nmol/kg, n = 6-10.
Where [6] appears, read: 0.75 nmol/kg s.c. q.3.d., 8 weeks.

“Ac-CSNLSTCXLGRLSQDLHRLQTYPKTDVGANAP-NH2 [KBP-066]”: the “fold lower EC50 than KBP-066A for the AMYR” value in assay [1] is “eight-fold”. Moreover, the “change of IC50 in 2% HSA compared to 0.01% HSA” value in the assay on AMY3R cell line is given as “not affected by the difference in HSA concentration”. The “body weight change after single injection” value in assay [2] is listed as “completely returned to the baseline after 72 h”. Besides, the “gastric emptying rate at 30 min” value in assay [3] ([…] s.c., overnight fasted rats) is given as “reduced the gastric emptying rate”. For the same substance, in assay [3] (both doses 0.75 and […] s.c.), the “gastric emptying rate at 60 and 120 min” value is listed as “significantly did so”. Besides, in assay [4] (8 weeks), the “HbA1c levels compared to vehicle” value is reported as “significantly improved” and the “vehicle-corrected reduction in HbA1c at the end of the study” value was determined as 31%. Moreover, in assay [4], the “OGTT blood glucose iAUC compared to vehicle” value is given as “significantly reduced”.
As to “Ac-CSNLSTCXLGKLSQDLHRLQTYPKTDVGANAP-NH2 [KBP-066A]”, the “change of IC50 in 2% HSA compared to 0.01% HSA” value in the assay on AMY3R cell line was determined as 100 fold. Moreover, the “effect on food intake and body weight” value in assay [2] (single s.c. 0.5 nmol/kg (lowest dose), n = 6-10) is reported as “only had a minor effect on both parameters”. Moreover, in assay [2], the “body weight change after single injection” value was “still markedly reduced even 96 h post-injection”. Moreover, in assay [2] (setting [5]), the “duration of effect on body weight” value is 144 h and the “duration of effect on food intake” value worked out at 120 h. Moreover, in the assay on HFD Sprague Dawley rats (1 nmol/kg s.c. q.3.d.), the “tAUC, BW” value is on record as 2584 ± 7∗∗∗ g∗days^−1; the “tAUC, FI” value is listed as 617 ± 10∗∗∗ g∗days^−1; the “Epididymal AT” value was 4.4 ± 1.0 g; the “Inguinal AT” value was found to be 2.8 ± 0.3 g. Also, the “Perirenal AT” value in the assay on HFD Sprague Dawley rats (1 nmol/kg s.c. q.3.d.) is 3.5 ± 0.9 g. For the same substance, in the assay with HFD Sprague Dawley rats (2 nmol/kg s.c. q.3.d.), the “tAUC, BW” value was 2452 ± 6∗∗∗¤ g∗days^−1; the “tAUC, FI” value is listed as 518 ± 6∗∗∗¤¤¤ g∗days^−1; the “Epididymal AT” value worked out at 3.9 ± 1.1 g; the “Inguinal AT” value stood at 1.9 ± 0.5 g. In the assay with HFD Sprague Dawley rats (2 nmol/kg s.c. q.3.d.), the “Perirenal AT” value is recorded as 2.7 ± 0.7∗∗ g. Also, in the assay on HFD Sprague Dawley rats (4 nmol/kg s.c. q.3.d.), the “tAUC, BW” value was 2458 ± 8∗∗∗ g∗days^−1; the “tAUC, FI” value is given as 532 ± 10∗∗∗¤¤ g∗days^−1; the “Epididymal AT” value came out at 4.2 ± 1.2 g; the “Inguinal AT” value is recorded as 2.9 ± 1.4 g. Besides, in the assay on HFD Sprague Dawley rats (4 nmol/kg s.c. q.3.d.), the “Perirenal AT” value was 2.8 ± 1.0∗∗ g. In the assay with HFD Sprague Dawley rats (OGTT after four weeks, KBP-066A 1, 2, 4 nmol/kg q.3.d.), the “OGTT glucose iAUC compared to vehicle” value is reported as “not statistically significant compared to vehicle”. Also, the “effect on fasting blood glucose levels” value in assay [4] (0.75 nmol/kg q.3.d. (lowest dose), 8 weeks) was “minor”. Also, in assay [4] (setting [6]), the “tAUC, BW” value worked out at 6180 ± 67 g∗days^−1; the “tAUC, FI” value is recorded as 3815 ± 135∗∗¤ g∗days^−1; the “Epididymal AT” value is 3.7 ± 0.1 g; the “Inguinal AT” value came to 4.8 ± 0.4 g. Further, in assay [4] (setting [6]), the “Perirenal AT” value is recorded as 6.0 ± 0.3 g. In assay [4] (3 nmol/kg q.3.d. (highest dose), 8 weeks), the “fasting blood glucose levels (tAUC) compared to KBP-066 q.d.” value is on record as “significantly improved”. In addition, in assay [4] (3 nmol/kg s.c. q.3.d., 8 weeks), the “tAUC, BW” value is on record as 6409 ± 122 g∗days^−1; the “tAUC, FI” value was 2898 ± 61∗∗∗ g∗days^−1; the “Epididymal AT” value was found to be 4.7 ± 0.2 g; the “Inguinal AT” value was 6.3 ± 0.7 g. For the same substance, the “Perirenal AT” value in assay [4] (3 nmol/kg s.c. q.3.d., 8 weeks) is given as 6.7 ± 0.4 g. Besides, the “plasma insulin (tAUC) compared to KBP-066 q.d.” value in assay [4] (8 weeks, 3 nmol/kg q.3.d.) is “significantly preserved plasma insulin at higher levels”. In addition, in assay [4] (8 weeks), the “HbA1c levels compared to vehicle” value is recorded as “significantly improved” and the “vehicle-corrected reduction in HbA1c at the end of the study” value amounted to 46%. The “OGTT blood glucose iAUC compared to vehicle” value in assay [4] is “significantly reduced”.

These data come from PMC8313742 (Molecular Metabolism, 2021).
